Measurements collected from several papers.
Protocols differ between the studies behind these lines.
Target: Myosin light chain kinase 2, skeletal/cardiac muscle (MYLK2, Homo sapiens, UniProt Q9H1R3)

Structure (SMILES) | assay | setting | remaining binding [%]
c1cncc(-c2cccc(Nc3nccc(NC4CCCCC4)n3)c2)c1 | binding, competition with immobilised ligand | 10 µM | 70
c1cnn2ncc(-c3ccnc(N4CCC45COC5)n3)c2c1 | binding | 1 µM | 77
Cc1cnc(Nc2ccc(C(=O)N3CCC(N4CCCC4)CC3)cc2)nc1-c1cc2ccccc2s1 | binding, competition with immobilised ligand | 1 µM | 1.8
COc1cc(-c2cn(C3CCc4c(F)cccc4N(CC(F)(F)F)C3=O)nn2)ccc1-n1cnc(C)c1 (centres unmarked) | cell-free assay, competition with immobilised ligand | 1 µM | 100
N[C@H]1CCN(c2nccc(-c3cnn4ncccc34)n2)C1 | binding | 1 µM | 92
Nc1ncc2c(n1)-c1c([nH]c3ccc(C#CC4CC4)cc13)CCCC2 | binding, competition with immobilised ligand | 1 µM | 100
CNCc1ccccc1-c1csc([C@H](C)Nc2nc(C)nc3cc(OC)c(OC)cc23)c1 | cell-free assay, competition with immobilised ligand | 1 µM | 100
O=C(Nc1c[nH]nc1C(=O)NC1CCNCC1)c1cc(F)cc(F)c1 | binding, competition with immobilised ligand | 1 µM | 88
CC1CCCN1c1nccc(-c2cnn3ncccc23)n1 (centres unmarked) | binding | 1 µM | 100
Cc1nc(C2CCN(C(=O)c3ccc(OC(F)(F)F)cc3N)CC2)c2ncc(N3CCN(C)CC3)cc2n1 | cell-free assay, competition with immobilised ligand | 1 µM | 87
O=C(NCCCN1CCOCC1)c1ccc(Nc2ncc(Cl)c(-c3ccc(Cl)s3)n2)cc1 | binding, competition with immobilised ligand | 1 µM | 12
C=CC(=O)N1CCC(C(=O)NCC(=O)N2CCN(c3nc(-c4cnc(N)nc4C(F)F)nc(N4CCOCC4)n3)CC2)CC1 | binding, competition with immobilised ligand | 1 µM | 97
COc1cnc(Nc2cccc(S(N)(=O)=O)c2)nc1N1CCN(c2ccccc2)CC1 | binding, competition with immobilised ligand | 1 µM | 100
CC(=O)C1=C(C)N(c2cccc(C(F)(F)F)c2)C(=O)N[C@@H]1c1ccc(C#N)nc1 | cell-free assay, competition with immobilised ligand | 1 µM | 100
C[C@@H]1CCN(c2nccc(-c3cnn4ncccc34)n2)C1 | binding | 1 µM | 86
Cc1c(C(=O)O)cc(-c2ccc(C3CCNCC3)cc2)c2ccc(-c3ccc(C(F)(F)F)cc3)cc12 | binding, competition with immobilised ligand | 1 µM | 100
CN(C)c1nccc(-c2cnn3ncccc23)n1 | binding | 1 µM | 100
Cc1cc(NC(=O)c2cccc(S(F)(F)(F)(F)F)c2)cc(-n2ccn3nc(-c4cccnc4)cc23)c1 | cell-free assay, competition with immobilised ligand | 1 µM | 100
O=C(c1ccc(Nc2ncc(Cl)c(-c3ccc(Cl)s3)n2)cc1)N1CCC(N2CCCC2)CC1 | binding, competition with immobilised ligand | 1 µM | 2.4
COc1ccnn2ncc(-c3ccnc(N(C)C)n3)c12 | binding | 1 µM | 96
